This excerpt belongs to a sample that is enriched for hits.
KDM4C inh: inhibitors of human demethylase GASC-1 KDM4C | GST-KDM4C 2-372, H3K9me3 peptide, LANCE TR-FRET | inhibition, % at 12.5 µM | 0.15% of 96,000 active | AID 720574 | Q9H3R0;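 active = mean replicate inhibition above about 25%, with at least 55% of replicates also reaching it, limit read from the data, passing the limit was not always enough; inconclusive = only one of those two conditions met; inactive = neither condition met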
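material = GST-tagged GASC-1 (JMJD2C) catalytic fragment, aa 2-372 | amount = enzyme final amount 10 nM | medium = HEPES buffer, pH 7.5, plus ascorbate | also added = H3K9me3 peptide substrate, Fe(II), 2-oxoglutarate | dosing = single dose | times = 30 min demethylation and 1 h detection at room temperature | detection = LANCE TR-FRET | read-out basis = Fall in 671/618 emission ratio as inhibition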
IDH1 mut inh: IDH1 R132H (human) inhibition; IDH1 R132H reductase, diaphorase/resazurin fluorescence, 60 min; inhibition, % at 10 µM; 0.18% of 70,000 active; AID 624101; in the data active = inhibition above about 34%; inconclusive = no clear call, values can overlap the other calls; inactive = below about 11%;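 note: 0% = DMSO and 100% = no enzyme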
Target sequence (O75874 whole entry R132H): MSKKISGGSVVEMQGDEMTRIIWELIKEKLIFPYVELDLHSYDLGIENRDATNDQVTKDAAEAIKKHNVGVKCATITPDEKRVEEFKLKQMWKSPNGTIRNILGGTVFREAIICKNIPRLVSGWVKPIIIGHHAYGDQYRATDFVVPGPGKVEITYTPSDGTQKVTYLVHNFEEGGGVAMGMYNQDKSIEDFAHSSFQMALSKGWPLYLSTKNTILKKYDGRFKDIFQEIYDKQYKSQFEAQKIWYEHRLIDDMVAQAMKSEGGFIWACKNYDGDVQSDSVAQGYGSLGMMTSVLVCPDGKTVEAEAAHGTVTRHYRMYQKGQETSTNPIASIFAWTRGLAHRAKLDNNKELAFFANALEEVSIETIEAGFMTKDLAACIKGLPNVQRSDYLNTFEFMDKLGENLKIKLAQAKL
T cruzi growth-1: inhibitors of T. cruzi proliferation | T. cruzi beta-gal in NIH3T3, GalScreen luminescence, 90 h | inhibition, % at 8.34 µM | 5.9% of 77,000 active;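 active = mean inhibition above about 93%, with at least 55% of replicates each passing it, limit read from the data, passing the limit was not always enough; inconclusive = only one of those two conditions holds; inactive = neither condition holds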
T cruzi growth-2: Trypanosoma cruzi proliferation inhibition | shares compounds with T cruzi growth-1 | T. cruzi beta-gal in NIH3T3, GalScreen luminescence, 90 h | inhibition, % at 8.35 µM | 72% of 5,600 active | AID 651739;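 active = mean replicate inhibition above about 95% and at least 55% of replicates individually reaching it, limit read from the data; inconclusive = only one of the two criteria is met; inactive = neither criterion is met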
T cruzi growth-3: Trypanosoma cruzi proliferation inhibition; shares compounds with T cruzi growth-1; T. cruzi beta-gal in NIH3T3, GalScreen luminescence, 90 h; inhibition, % at 2.09 µM; 21% of 5,600 active;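 active = mean inhibition above about 95%, with at least 55% of replicates also reaching it, limit read from the data; inconclusive = meets just one of the two conditions; inactive = meets neither condition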;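 note: plate controls were neutral control median for no effect and positive control median for full effect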
3T3 cytotox: cytotoxicity in mouse NIH/3T3 fibroblasts; cytotoxicity (signal decrease), % at 8.35 µM; 14% of 5,600 active; shares compounds with T cruzi growth-1; NIH/3T3 viability, CellTiter-Glo ATP luminescence, 90 h;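 active = mean signal decrease across replicates above about 35% based on untreated-well scatter, with enough replicates individually passing, limit read from the data; inconclusive = no rule stated though some were filed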;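 note: 0% = median of neutral control wells and 100% = median of positive control wells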
3T3 cytotox 2: NIH/3T3 (mouse) viability loss; shares compounds with T cruzi growth-1; NIH/3T3 viability, CellTiter-Glo ATP luminescence, 90 h; inhibition, % at 24.9 µM; 56% of 5,600 active;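 active = mean loss of cell viability signal at or above a set limit, and enough replicates individually reaching it; inconclusive = meets only the mean limit or only the replicate share; inactive = meets neither condition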;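 note: 0% = median of neutral control wells and 100% = median of positive control wells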
* hit, by the source's call; ? = inconclusive; / = no result shown; ! = not confirmed by another sample.

SMILES	KDM4C inh	IDH1 mut inh	T cruzi growth-1	T cruzi growth-2	T cruzi growth-3	3T3 cytotox	3T3 cytotox 2
C[C@@H]1CN([C@H](C)CO)S(=O)(=O)c2ccc(-c3ccncc3)cc2O[C@H]1CN(C)C(=O)C1CCC1	1	/	103*	89	29	18	42*
COc1ccc(OC)c(NC(=O)COc2cc(C)cc(C)c2C)c1	/	0	/	/	/	/	/
COCC#Cc1ccc2c(c1)O[C@H](CN(C)Cc1ccccn1)[C@H](C)CN([C@H](C)CO)S2(=O)=O	3	0	15	/	/	/	/
COc1ccc(CN(C)C[C@H]2OCCCC[C@@H](C)Oc3ccc(NC(=O)Nc4ccc5c(c4)OCO5)cc3C(=O)N([C@@H](C)CO)C[C@H]2C)cc1	1	3	88	/	/	/	/
C[C@H](CO)N1C[C@H](C)[C@H](CN(C)S(=O)(=O)c2ccccc2F)Oc2ncc(/C=C/c3ccccc3)cc2C1=O	1	0	44	/	/	/	/
C[C@@H]1CN([C@H](C)CO)C(=O)CCCn2nncc2CO[C@@H]1CN(C)Cc1ccccc1C(=O)O	-1	2	-10	/	/	/	/
CCN1[C@@H]2Cn3c(ccc(-c4ccccc4)c3=O)[C@H]1[C@@H](C(=O)NCc1ccccc1)[C@@H]2CO	0	/	53	/	/	/	/
Cc1ccc(NC(=O)C2CC(Cl)=CCC2C(=O)O)c(Br)c1 (stereo not given)	/	0	/	/	/	/	/
CC(=O)N1[C@@H]2c3ccc(-c4ccccc4)c(=O)n3C[C@H]1[C@H](CO)[C@H]2C(=O)Nc1ccccc1	-3	/	76	/	/	/	/
O=S(=O)(c1cccs1)N1CCCCN2[C@H](C1)[C@H](c1ccc(C3=CCCCC3)cc1)[C@@H]2CO	/	/	120*	109*	74	5	?
C[C@H]1CN([C@@H](C)CO)C(=O)c2cccc(NS(=O)(=O)c3ccc(F)cc3)c2O[C@@H]1CN(C)S(=O)(=O)c1cccs1	-2	/	10	/	/	/	/
COc1ccc(S(=O)(=O)N(C)C[C@H]2OCCCC[C@H](C)Oc3ccc(NS(=O)(=O)c4cccs4)cc3C(=O)N([C@@H](C)CO)C[C@@H]2C)cc1	1	/	107*	112*	33	-8	-8
CCC(=O)N1CCCCN2[C@@H](CO)[C@@H](c3ccc(C#CCOC)cc3)[C@@H]2C1	0	/	31	/	/	/	/
COCC(=O)Nc1ccc2c(c1)OC[C@@H](C)N(Cc1ccncc1)C[C@H](C)[C@@H](OC)CN(C)C2=O	6	0	-19	/	/	/	/
CC=Cc1ccc2n(c1=O)C[C@H]1[C@H](CO)[C@@H](C(=O)NCc3ccccc3)N(Cc3cncnc3)[C@@H]21 (mixture of isomers)	1	/	14	/	/	/	/
CN1c2ccc(Br)cc2[C@@H]2[C@@H](CCN2C(=O)C2CC2)[C@H]1CO	3	/	61	/	/	/	/
COc1ccccc1NC(=O)N1CCCCN2[C@@H](CO)[C@@H](c3ccc(-c4ccccc4)cc3)[C@@H]2C1	/	/	?	104*	87	61*	104*
COc1ccccc1NC(=O)N[C@@H]1CC[C@H](CCNS(=O)(=O)c2ccccc2)O[C@@H]1CO	-2	0	-37	/	/	/	/
C[C@@H]1CN([C@@H](C)CO)S(=O)(=O)c2ccc(C#CC3CCCCC3)cc2O[C@H]1CN(C)C(=O)Cc1ccncc1	0	66*	?	103*	78	17	103*
CNC[C@H]1Oc2ccc(NC(=O)Nc3ccc4c(c3)OCO4)cc2CC(=O)N([C@@H](C)CO)C[C@@H]1C	0	1	78	/	/	/	/
C[C@@H]1CN([C@H](C)CO)S(=O)(=O)c2ccc(C3=CCCCC3)cc2O[C@H]1CN(C)Cc1cccc(C(=O)O)c1	0	/	84	/	/	/	/
O=C(CC1CC1)N[C@@H]1CC[C@@H](CCNS(=O)(=O)c2ccc(Cl)cc2)O[C@H]1CO	0	0	55	/	/	/	/
C/C=C/c1ccc2c(c1)O[C@H](CN(C)C(=O)c1ccc3c(c1)OCO3)[C@H](C)CN([C@H](C)CO)S2(=O)=O	-1	3	52	/	/	/	/
O=C([C@@H]1[C@@H](CO)[C@@H]2Cn3c(ccc(-c4ccccc4)c3=O)[C@H]1N2Cc1cccnc1)N1CCOCC1	0	/	97*	-16	-6	12	-7
COc1cccc(-c2ccc([C@H]3[C@@H](CO)N4CCCCN(S(=O)(=O)c5cccs5)C[C@H]34)cc2)c1	-1	/	41	/	/	/	/
SMILES	KDM4C inh	IDH1 mut inh	T cruzi growth-1	T cruzi growth-2	T cruzi growth-3	3T3 cytotox	3T3 cytotox 2
N#Cc1cccc(-c2ccc3c(c2)[C@@H]2[C@@H](CCN2S(=O)(=O)c2ccccc2F)[C@@H](CO)N3)c1	1	/	107*	99*	105*	15	73*
O=C(C[C@@H]1CC[C@H](NC(=O)c2ccncc2)[C@@H](CO)O1)NCC1CCCCC1	-1	0	20	/	/	/	/
CCCN(C)C[C@@H]1OCCCC[C@H](C)Oc2ccc(NC(=O)Nc3ccc(F)cc3)cc2C(=O)N([C@@H](C)CO)C[C@@H]1C	-1	/	95*	99*	83	10	16
COc1ccc(S(=O)(=O)N(C)C[C@H]2Oc3ccc(NC(=O)CCCN(C)C)cc3C(=O)N([C@@H](C)CO)C[C@@H]2C)cc1	3	-6	/	/	/	/	/
C[C@H](CO)N1C[C@H](C)[C@H](CN(C)C(=O)Nc2ccc(F)cc2)OCCCC[C@H](C)Oc2ccc(NC(=O)Cc3ccccc3)cc2C1=O	-1	/	104*	101*	40	-21	6
Cc1ccc(NC(=O)C(C)Sc2n[nH]c(C)n2)cc1 (stereo not given)	/	0	/	/	/	/	/
CCNC(=O)[C@H]1[C@H](CO)[C@H]2Cn3c(ccc(C4=CCCCC4)c3=O)[C@H]2N1C(=O)c1cnccn1	0	/	66	/	/	/	/
COc1ccc(CN(C)C[C@@H]2Oc3ccc(NS(=O)(=O)c4ccc(Cl)cc4)cc3CC(=O)N([C@H](C)CO)C[C@H]2C)cc1	1	1	101*	113*	84	-2	-8
CC(C)CC#Cc1ccc2c(c1)O[C@H](CN(C)C(=O)Nc1ccccc1F)[C@@H](C)CN([C@@H](C)CO)S2(=O)=O	1	0	84	/	/	/	/
COc1ccccc1NC(=O)N1C[C@@H](O)COC[C@H]2O[C@H](CC(=O)NCCc3ccccc3)CC[C@@H]21	-1	/	-17	/	/	/	/
CCCNC(=O)Nc1ccc2c(c1)C(=O)N(C)C[C@H](OC)[C@@H](C)CN(Cc1ccccc1)[C@@H](C)CO2	1	0	55	/	/	/	/
C[C@@H](O)C#Cc1ccc2c(c1)O[C@@H](CN(C)Cc1ccc(-c3ccccc3)cc1)[C@@H](C)CN([C@@H](C)CO)S2(=O)=O	-1	/	-46	/	/	/	/
CCS(=O)(=O)NCC[C@H]1CC[C@H](NC(=O)C2CC2)[C@@H](CO)O1	2	/	/	/	/	/	/

Screens: PubChem BioAssay, Broad Institute
